In this test the target is T1, Polyphenol oxidase 2 (Agaricus bisporus, UniProt O42713).
T1 sequence (O42713 whole entry): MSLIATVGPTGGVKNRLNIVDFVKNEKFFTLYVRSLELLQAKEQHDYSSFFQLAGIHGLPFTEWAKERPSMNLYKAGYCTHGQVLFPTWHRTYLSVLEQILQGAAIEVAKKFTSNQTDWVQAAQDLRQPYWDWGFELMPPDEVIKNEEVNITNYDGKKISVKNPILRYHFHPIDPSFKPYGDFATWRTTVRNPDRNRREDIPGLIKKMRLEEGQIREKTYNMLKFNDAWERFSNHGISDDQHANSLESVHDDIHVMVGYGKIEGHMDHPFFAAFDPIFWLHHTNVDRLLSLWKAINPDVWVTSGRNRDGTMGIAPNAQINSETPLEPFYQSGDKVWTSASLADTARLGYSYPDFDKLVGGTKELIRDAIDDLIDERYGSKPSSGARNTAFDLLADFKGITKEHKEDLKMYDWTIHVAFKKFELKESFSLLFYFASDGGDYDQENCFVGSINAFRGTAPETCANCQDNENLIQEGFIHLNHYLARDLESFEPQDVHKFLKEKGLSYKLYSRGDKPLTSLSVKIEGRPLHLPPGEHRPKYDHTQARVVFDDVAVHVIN
Description: Inhibition of mushroom tyrosinase. A digest of the protocol: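 Mushroom tyrosinase diphenolase assay: 1 mL reaction with 0.5 mM L-DOPA in 50 mM sodium phosphate buffer, pH 6.8, enzyme final 0.5 mg/mL, 25 °C. Compounds dissolved in DMSO (2.0% final); DMSO-only controls run. Dopachrome formation followed at 475 nm for 1 min. IC50 interpolated from dose–response curves; means of three experiments.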

Among the data in BindingDB's records for doi:10.1016/j.ejmech.2009.05.023 (Sun Yat-Sen University, 2009) are IC50 values, retold here.

The structures appear in SMILES notation.

Turning to `COCCOCCOc1ccc(Cc2c(O)[nH]c(=O)[nH]c2=O)cc1` [5-(4-(2-(2-Methoxyethoxy)ethoxy)benzyl)pyrimidine-2,4,6(1H,3H,5H)trione], the half-maximal inhibitory concentration (IC50) was > 200 µM.
The result for `O=c1[nH]c(O)c(Cc2ccc(O)cc2)c(=O)[nH]1` [5-(4-Hydroxybenzyl)pyrimidine-2,4,6(1H,3H,5H)-trione] reads > 200 µM.
The result for `COCCOc1ccc(Cc2c(O)[nH]c(=O)[nH]c2=O)cc1` [5-(4-(2-Methoxyethoxy)benzyl)pyrimidine-2,4,6(1H,3H,5H)-trione] reads > 200 µM.
Take `O=c1cc(O)[nH]c(=O)[nH]1` [Barbituric acid]: the IC50 was > 200 µM.
With `Oc1cc(O)nc(S)n1` [Thiobarbituric], the IC50 is > 200 µM.
For `O=c1[nH]c(O)c(Cc2ccc(OCCO)cc2)c(=O)[nH]1` [5-(4-(2-Hydroxyethoxy)benzyl)pyrimidine-2,4,6(1H,3H,5H)-trione], the IC50 was > 200 µM.
`COCCCCOc1ccc(Cc2c(O)[nH]c(=S)[nH]c2=O)cc1` [5-(4-(4-Methoxybutoxy)benzyl)-2-thioxodihydropyrimidine-4,6(1H,5H)-dione]: the IC50 was > 200 µM.
As to `CCCCOCCOc1ccc(Cc2c(O)[nH]c(=O)[nH]c2=O)cc1` [5-(4-(2-Butoxyethoxy)benzyl)pyrimidine-2,4,6(1H,3H,5H)-trione], the IC50 is > 200 µM.

Usually IC50 stands for the concentration that inhibits the measured activity by half. Read a high IC50 as lower potency.
